Reference: article PMC2119646 (The Journal of Cell Biology, 1993)

Columns and labels:
angiogenesis in vivo = conditions: Table VII; source Fibronectin, others; ref Eijan et al., 1991; cited from earlier work
[1] = tested on: Bovine adrenal capillary endothelial cells; assay: endothelial cell migration in an inverted modified Boyden chamber; assay type: cell-based
Summary of the method: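 Bovine capillary endothelial cells at passages 10-15 were starved 24 h in DME/0.1% BSA and adhered 1-2 h at 37°C to a gelatinized filter. The chamber was reinverted, with test material in the top well, and incubated 3-4 h at 37°C. Migrated cells were counted in 10 high-power fields, in quadruplicate, with experiments repeated at least twice. Results were expressed as % of positive-control migration after background subtraction and corrected for >10% detachment.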

[2] = tested on: neovascularization in the rat cornea; assay: rat cornea neovascularization assay; assay type: in vivo; conditions: Table I, Hydron pellets with TSP1 protein or fragments at 25-30 nM, without bFGF, vigorous vessel ingrowth from the limbus at 7 d = positive

In the case of G R G D, the “Small Peptides Able to Inhibit Angiogenesis In Vivo” value (angiogenesis in vivo) is given as “Able to Inhibit Angiogenesis In Vivo”.
With “TGF beta 1: Recombinant TGFβ1 purchased from R & D Sys. [reference compound]” the “concentrations that stimulated endothelial cell migration” value ([1]; TGFβ dose response, Fig. 8) was 0.04 to 0.4 pM.
In the case of “TSP: Human thrombospondin-1 purified from platelet releasate, 450-kD trimer”, the “Positive corneas/number implanted, Alone” value [2] is reported as 0/5, the “Migration of endothelial cells to upper chamber (%), Control, with bFGF” value ([1]; Table VI, bFGF 10 ng/ml plus TGFβ 0.2 ng/ml or TSP 2.5 µg/ml, no antiserum) is reported as less than 1% and the “ability to block endothelial cell migration stimulated by bFGF” value ([1]; bFGF 10 ng/ml, Fig. 4 b) is reported as “complete inhibition”.
With “bFGF: Recombinant bFGF, inducer and positive control [reference compound]” the “Migration of endothelial cells to upper chamber (%), Control” value ([1]; Table VI, addition alone: TGFβ 1 pg/ml or bFGF 10 ng/ml, no antiserum) was 100%.
With SPWD I C*SVTC*GGGVQKRSK [Mal III] the “ED50 for inhibition of migration with pure recombinant bFGF as inducer” value ([1]; retest of peptide with recombinant bFGF instead of conditioned media) was 7 µM.
